Data from ChEMBL document CHEMBL4619723, “New CDK8 inhibitors as potential anti-leukemic agents - Design, synthesis and biological evaluation” (Bioorg Med Chem, 2020).

Key:
[1] = target: Serine/threonine-protein kinase 32C (Homo sapiens) (UniProt Q86UX6); assay: Inhibition of biotinylated ligand binding to wild-type human partial length YANK3 (M68 to G486 residues) expressed in bacterial expression system at 50 nM measured after 1 hr by kinomescan assay relative to control
Outline: (§1)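 Kinase-tagged T7 phage was grown in an E. coli BL21-derived host at 32 °C until lysis, and the lysate was clarified. Kinase was bound to streptavidin beads carrying a biotinylated ligand, with test compound at 50 nM (final DMSO), in binding buffer for 1 h at rt. Bound kinase was eluted and quantified by qPCR. Result is POC relative to the DMSO (100%) and control-compound (0%) references.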

[2] = Selectivity ratio of EC50 for rat NRK cells to EC50 for human OCI-AML3 cells; format: toxicity; details: NRK cells versus OCI-AML3 cells, read-out: Ratio EC50
[3] = target: Serine/threonine-protein kinase RIO3 (Homo sapiens) (UniProt O14730); assay: Inhibition of biotinylated ligand binding to wild-type human full length RIOK3 (M1 to E519 residues) expressed in bacterial expression system assessed at 50 nM measured after 1 hr by kinomescan assay relative to control; outline: as §1
[4] = Selectivity ratio of EC50 for rat H9c2 cells to EC50 for human MV4-11 cells; format: toxicity; details: H9c2 cells versus MV4-11 cells, read-out: Ratio EC50
[5] = target: Serine/threonine-protein kinase RIO1 (Homo sapiens) (UniProt Q9BRS2); assay: Inhibition of biotinylated ligand binding to wild-type human full length RIOK1 (M1 to K568 residues) expressed in bacterial expression system at 50 nM measured after 1 hr by kinomescan assay relative to control; outline: as §1
[6] = target: Interleukin-1 receptor-associated kinase 3 (Homo sapiens) (UniProt Q9Y616); assay: Inhibition of biotinylated ligand binding to wild-type human partial length IRAK3 (V147 to E596 residues) expressed in bacterial expression system at 50 nM measured after 1 hr by kinomescan assay relative to control; outline: as §1
[7] = target: Dual specificity protein kinase CLK4 (Homo sapiens) (UniProt Q9HAZ1); assay: Inhibition of biotinylated ligand binding to wild-type human partial length CLK4 (R135 to K481 residues) expressed in bacterial expression system at 50 nM measured after 1 hr by kinomescan assay relative to control; outline: as §1
[8] = target: High affinity nerve growth factor receptor (Homo sapiens) (UniProt P04629); assay: Inhibition of biotinylated ligand binding to wild-type human partial length TRKA (G475 to G790 residues) expressed in mammalian expression system at 50 nM measured after 1 hr by kinomescan assay relative to control
Outline: (§2)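 Competition binding: kinase was bound to streptavidin beads carrying a biotinylated ligand, with test compound at 50 nM, in 20% SeaBlock, 0.17x PBS, 0.05% Tween 20 and 6 mM DTT for 1 h at rt with shaking. After washing, kinase was eluted with 0.5 μM free ligand and quantified by qPCR. Result is POC relative to the DMSO (100%) and control-compound (0%) references.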

[9] = target: Serine/threonine-protein kinase LATS1 (Homo sapiens) (UniProt O95835); assay: Inhibition of biotinylated ligand binding to wild-type human partial length LATS1 (Q678 to V1130 residues) expressed in bacterial expression system at 50 nM measured after 1 hr by kinomescan assay relative to control; outline: as §1
[10] = target: cGMP-dependent protein kinase 2 (Homo sapiens) (UniProt Q13237); assay: Inhibition of biotinylated ligand binding to wild-type human partial length PRKG2 (S422 to F762 residues) expressed in mammalian expression system at 50 nM measured after 1 hr by kinomescan assay relative to control; outline: as §2
[11] = tested on: Hepatocyte growth factor receptor (Homo sapiens), P08581 [Y1235D]; assay: Inhibition of biotinylated ligand binding to human partial length MET Y1235D mutant (D1010 to S1367 residues) expressed in bacterial expression system at 50 nM measured after 1 hr by kinomescan assay relative to control; outline: as §1
[12] = target: Serine/threonine-protein kinase PLK4 (Homo sapiens) (UniProt O00444); assay: Inhibition of biotinylated ligand binding to wild-type human partial length PLK4 (M1 to S273 residues) expressed in mammalian expression system at 50 nM measured after 1 hr by kinomescan assay relative to control; outline: as §2
[13] = target: cAMP-dependent protein kinase catalytic subunit alpha (Homo sapiens) (UniProt P17612); assay: Inhibition of biotinylated ligand binding to wild-type human partial length PKAC-alpha (G10 to F351 residues) expressed in bacterial expression system at 50 nM measured after 1 hr by kinomescan assay relative to control
NRK = assay: cells; details: Rattus norvegicus, 48 h
[14] = target: Mitogen-activated protein kinase 13 (Homo sapiens) (UniProt O15264); assay: Inhibition of biotinylated ligand binding to wild-type human full length p38-delta (M1 to L365 residues) expressed in bacterial expression system at 50 nM measured after 1 hr by kinomescan assay relative to control; outline: as §1
[15] = target: Cyclin-dependent kinase 7 (Homo sapiens) (UniProt P50613); assay: Inhibition of biotinylated ligand binding to wild-type human full length CDK7 (M1 to L344 residues) expressed in mammalian expression system at 50 nM measured after 1 hr by kinomescan assay relative to control; outline: as §2
[16] = Selectivity ratio of EC50 for rat H9c2 cells to EC50 for human OCI-AML3 cells; format: toxicity; details: H9c2 cells versus OCI-AML3 cells, read-out: Ratio EC50
[17] = Selectivity ratio of EC50 for rat NRK cells to EC50 for human MV4-11 cells; format: toxicity; details: NRK cells versus MV4-11 cells, read-out: Ratio EC50
[18] = Selectivity ratio of EC50 for rat H9c2 cells to EC50 for human MOLM13 cells; format: toxicity; details: H9c2 cells versus MOLM13 cells, read-out: Ratio EC50
[19] = target: Mitogen-activated protein kinase kinase kinase 2 (Homo sapiens) (UniProt Q9Y2U5); assay: Inhibition of biotinylated ligand binding to wild-type human partial length MAP3K2 (S315 to H619 residues) expressed in mammalian expression system at 50 nM measured after 1 hr by kinomescan assay relative to control; outline: as §2
[20] = target: NUAK family SNF1-like kinase 2 (Homo sapiens) (UniProt Q9H093); assay: Inhibition of biotinylated ligand binding to wild-type human partial length SNARK (P22 to A333 residues) expressed in mammalian expression system at 50 nM measured after 1 hr by kinomescan assay relative to control; outline: as §2
[21] = target: Cyclin-dependent kinase 19 (Homo sapiens) (UniProt Q9BWU1); assay: Inhibition of biotinylated ligand binding to wild-type human partial length CDK11 (M1 to N360 residues) expressed in bacterial expression system at 50 nM measured after 1 hr by kinomescan assay relative to control
Outline: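 T7 phage-tagged kinase lysates from E. coli BL21 were mixed with streptavidin beads carrying biotinylated ligand and 50 nM compound. Incubated 1 h at room temperature with shaking, washed, then eluted 30 min with 0.5 μM non-biotinylated ligand. Kinase was quantified by qPCR. POC = (test − positive)/(DMSO − positive) ×100, with a control compound as positive.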

MV4-11 = assay: cells; details: Homo sapiens, MV4-11, 48 h

Sequence of Serine/threonine-protein kinase PLK4 (Homo sapiens) (O00444 whole entry, the tested form may be a part): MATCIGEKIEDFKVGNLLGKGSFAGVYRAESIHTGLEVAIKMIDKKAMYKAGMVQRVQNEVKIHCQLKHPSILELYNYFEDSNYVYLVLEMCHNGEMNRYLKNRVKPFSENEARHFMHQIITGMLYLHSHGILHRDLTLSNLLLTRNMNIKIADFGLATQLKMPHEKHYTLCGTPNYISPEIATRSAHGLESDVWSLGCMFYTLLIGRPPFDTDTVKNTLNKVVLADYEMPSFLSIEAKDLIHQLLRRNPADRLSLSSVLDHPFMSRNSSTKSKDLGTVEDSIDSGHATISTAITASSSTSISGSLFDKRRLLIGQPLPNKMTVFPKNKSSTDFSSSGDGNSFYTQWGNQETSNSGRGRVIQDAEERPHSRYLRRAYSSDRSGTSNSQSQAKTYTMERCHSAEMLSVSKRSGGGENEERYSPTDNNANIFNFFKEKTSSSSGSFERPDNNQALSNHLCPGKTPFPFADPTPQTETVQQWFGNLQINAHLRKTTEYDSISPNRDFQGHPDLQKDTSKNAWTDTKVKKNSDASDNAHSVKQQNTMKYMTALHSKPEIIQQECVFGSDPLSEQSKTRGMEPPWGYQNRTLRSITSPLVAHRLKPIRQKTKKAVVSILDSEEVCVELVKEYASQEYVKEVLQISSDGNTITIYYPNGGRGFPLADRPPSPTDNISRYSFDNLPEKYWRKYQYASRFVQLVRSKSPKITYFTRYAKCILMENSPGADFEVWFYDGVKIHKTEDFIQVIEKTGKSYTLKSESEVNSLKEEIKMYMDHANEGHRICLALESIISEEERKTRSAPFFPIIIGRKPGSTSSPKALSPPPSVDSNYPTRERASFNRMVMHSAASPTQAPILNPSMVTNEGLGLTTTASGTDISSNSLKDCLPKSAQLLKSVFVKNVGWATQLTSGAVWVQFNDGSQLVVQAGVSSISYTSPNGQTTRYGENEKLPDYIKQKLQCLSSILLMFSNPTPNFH
Sequence of Interleukin-1 receptor-associated kinase 3 (Homo sapiens) (Q9Y616 whole entry, the tested form may be a part): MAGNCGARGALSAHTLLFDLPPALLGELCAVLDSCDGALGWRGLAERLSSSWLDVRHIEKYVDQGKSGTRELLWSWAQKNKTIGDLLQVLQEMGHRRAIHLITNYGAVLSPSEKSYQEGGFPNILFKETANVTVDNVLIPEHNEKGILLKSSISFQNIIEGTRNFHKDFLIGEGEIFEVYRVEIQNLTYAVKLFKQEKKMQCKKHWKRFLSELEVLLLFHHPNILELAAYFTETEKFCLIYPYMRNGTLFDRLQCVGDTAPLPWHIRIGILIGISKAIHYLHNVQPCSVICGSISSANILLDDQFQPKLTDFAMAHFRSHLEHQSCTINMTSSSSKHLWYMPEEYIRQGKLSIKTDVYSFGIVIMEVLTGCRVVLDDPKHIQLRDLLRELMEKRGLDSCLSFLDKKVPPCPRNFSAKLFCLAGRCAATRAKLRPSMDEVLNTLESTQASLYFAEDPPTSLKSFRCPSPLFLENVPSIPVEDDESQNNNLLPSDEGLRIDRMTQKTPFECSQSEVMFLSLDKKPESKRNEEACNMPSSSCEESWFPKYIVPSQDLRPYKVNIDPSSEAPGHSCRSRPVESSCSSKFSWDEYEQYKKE
Sequence of NUAK family SNF1-like kinase 2 (Homo sapiens) (Q9H093 whole entry, the tested form may be a part): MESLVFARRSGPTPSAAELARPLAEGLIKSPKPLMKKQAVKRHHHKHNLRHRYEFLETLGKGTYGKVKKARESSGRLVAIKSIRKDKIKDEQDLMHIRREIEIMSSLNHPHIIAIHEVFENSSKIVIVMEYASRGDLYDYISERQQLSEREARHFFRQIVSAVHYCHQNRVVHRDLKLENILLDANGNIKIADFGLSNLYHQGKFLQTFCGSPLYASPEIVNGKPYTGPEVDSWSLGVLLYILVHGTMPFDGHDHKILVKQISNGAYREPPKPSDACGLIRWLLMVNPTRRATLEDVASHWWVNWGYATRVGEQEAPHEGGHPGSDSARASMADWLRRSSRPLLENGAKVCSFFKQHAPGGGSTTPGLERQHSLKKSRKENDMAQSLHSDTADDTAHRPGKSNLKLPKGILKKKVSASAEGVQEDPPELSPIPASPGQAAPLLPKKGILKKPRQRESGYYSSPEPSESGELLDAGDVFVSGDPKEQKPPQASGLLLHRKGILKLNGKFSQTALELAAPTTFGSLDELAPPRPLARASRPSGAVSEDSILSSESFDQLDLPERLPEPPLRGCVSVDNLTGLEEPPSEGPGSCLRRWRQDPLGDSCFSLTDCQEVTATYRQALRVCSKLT
Sequence of Hepatocyte growth factor receptor (Homo sapiens), P08581 [Y1235D] (P08581 whole entry Y1235D, the tested form may be a part): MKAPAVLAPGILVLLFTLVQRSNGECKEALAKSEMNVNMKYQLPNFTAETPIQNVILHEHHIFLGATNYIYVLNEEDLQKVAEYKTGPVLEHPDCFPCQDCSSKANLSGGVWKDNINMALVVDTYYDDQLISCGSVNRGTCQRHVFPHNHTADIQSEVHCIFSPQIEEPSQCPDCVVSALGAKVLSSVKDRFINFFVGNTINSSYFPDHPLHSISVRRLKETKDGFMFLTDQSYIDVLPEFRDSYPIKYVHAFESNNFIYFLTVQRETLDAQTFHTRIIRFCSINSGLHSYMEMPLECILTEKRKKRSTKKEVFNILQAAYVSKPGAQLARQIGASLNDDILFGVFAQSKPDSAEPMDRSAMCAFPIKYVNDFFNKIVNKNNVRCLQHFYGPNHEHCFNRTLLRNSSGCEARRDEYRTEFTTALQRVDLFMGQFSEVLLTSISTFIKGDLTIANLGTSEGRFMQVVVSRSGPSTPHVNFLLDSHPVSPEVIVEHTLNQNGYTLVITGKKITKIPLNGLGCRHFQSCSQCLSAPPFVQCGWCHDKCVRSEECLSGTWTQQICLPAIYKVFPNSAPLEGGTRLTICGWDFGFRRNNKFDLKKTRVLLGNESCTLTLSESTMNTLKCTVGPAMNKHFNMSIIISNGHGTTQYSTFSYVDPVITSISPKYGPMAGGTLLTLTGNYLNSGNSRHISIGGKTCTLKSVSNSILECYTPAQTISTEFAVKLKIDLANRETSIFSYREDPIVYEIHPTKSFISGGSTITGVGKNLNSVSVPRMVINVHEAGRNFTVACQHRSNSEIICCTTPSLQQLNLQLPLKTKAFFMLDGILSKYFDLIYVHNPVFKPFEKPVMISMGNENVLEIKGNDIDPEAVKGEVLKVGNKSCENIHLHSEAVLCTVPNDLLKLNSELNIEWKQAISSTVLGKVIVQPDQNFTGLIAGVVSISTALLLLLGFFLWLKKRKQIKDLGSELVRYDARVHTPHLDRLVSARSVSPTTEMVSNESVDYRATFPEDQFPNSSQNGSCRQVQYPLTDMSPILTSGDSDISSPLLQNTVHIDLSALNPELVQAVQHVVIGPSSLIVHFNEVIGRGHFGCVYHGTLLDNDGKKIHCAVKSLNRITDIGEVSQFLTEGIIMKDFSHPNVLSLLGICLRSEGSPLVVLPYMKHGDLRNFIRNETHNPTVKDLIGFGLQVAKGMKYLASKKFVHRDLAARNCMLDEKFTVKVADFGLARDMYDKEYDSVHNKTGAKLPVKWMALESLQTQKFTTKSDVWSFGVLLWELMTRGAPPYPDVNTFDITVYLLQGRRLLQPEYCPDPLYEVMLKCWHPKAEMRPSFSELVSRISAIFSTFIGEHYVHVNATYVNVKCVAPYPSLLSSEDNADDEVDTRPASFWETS
Sequence of Serine/threonine-protein kinase 32C (Homo sapiens) (Q86UX6 whole entry, the tested form may be a part): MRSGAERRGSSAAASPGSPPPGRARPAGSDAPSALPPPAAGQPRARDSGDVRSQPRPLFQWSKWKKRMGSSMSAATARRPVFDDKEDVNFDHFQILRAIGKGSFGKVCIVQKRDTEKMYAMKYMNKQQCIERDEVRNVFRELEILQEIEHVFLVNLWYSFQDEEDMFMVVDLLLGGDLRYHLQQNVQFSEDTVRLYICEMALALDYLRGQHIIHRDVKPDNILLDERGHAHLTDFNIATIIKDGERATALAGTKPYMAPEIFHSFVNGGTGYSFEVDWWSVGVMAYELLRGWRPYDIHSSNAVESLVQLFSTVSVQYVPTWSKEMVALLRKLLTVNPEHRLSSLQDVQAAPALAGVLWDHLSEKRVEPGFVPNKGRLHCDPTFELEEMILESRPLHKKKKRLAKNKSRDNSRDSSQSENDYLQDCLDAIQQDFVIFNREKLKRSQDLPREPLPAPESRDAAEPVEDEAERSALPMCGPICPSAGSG
Sequence of Mitogen-activated protein kinase 13 (Homo sapiens) (O15264 whole entry, the tested form may be a part): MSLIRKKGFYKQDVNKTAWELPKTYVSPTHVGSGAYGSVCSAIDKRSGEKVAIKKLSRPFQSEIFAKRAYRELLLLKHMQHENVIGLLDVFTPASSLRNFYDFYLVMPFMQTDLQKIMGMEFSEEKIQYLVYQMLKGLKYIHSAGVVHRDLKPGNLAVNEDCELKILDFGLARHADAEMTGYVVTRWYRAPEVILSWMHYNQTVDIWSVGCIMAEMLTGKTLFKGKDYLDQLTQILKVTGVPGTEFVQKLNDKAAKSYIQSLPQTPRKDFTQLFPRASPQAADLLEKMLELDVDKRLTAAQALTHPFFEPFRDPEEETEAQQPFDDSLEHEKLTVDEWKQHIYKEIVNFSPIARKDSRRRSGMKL
Sequence of Serine/threonine-protein kinase RIO1 (Homo sapiens) (Q9BRS2 whole entry, the tested form may be a part): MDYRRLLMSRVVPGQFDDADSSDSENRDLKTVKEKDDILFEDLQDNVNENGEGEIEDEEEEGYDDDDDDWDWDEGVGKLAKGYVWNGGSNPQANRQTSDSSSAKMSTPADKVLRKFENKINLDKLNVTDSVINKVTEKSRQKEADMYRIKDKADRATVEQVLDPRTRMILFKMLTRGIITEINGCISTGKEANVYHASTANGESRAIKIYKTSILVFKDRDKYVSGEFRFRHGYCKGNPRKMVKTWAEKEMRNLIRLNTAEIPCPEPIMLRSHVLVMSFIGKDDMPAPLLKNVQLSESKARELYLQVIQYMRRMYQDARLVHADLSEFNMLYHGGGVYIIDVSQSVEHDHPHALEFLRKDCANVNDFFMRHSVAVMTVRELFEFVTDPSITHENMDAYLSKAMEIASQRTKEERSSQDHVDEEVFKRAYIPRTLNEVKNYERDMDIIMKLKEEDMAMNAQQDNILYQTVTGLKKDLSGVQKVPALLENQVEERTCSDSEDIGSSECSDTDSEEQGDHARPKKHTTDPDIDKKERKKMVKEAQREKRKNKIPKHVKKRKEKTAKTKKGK

CN(C)[C@@H]1CC[C@@]2(C)[C@@H](CC[C@@H]3[C@@H]2CC[C@]2(C)C(c4cccc5cnccc45)=CC[C@@H]32)C1
inhibition [1]: > 80% | selectivity ratio [2]: 3 to 4 | inhibition [3]: > 80% | selectivity ratio [4]: 3 to 4 | inhibition [5]: > 80% | inhibition [6]: > 80% | inhibition [7]: > 80% | inhibition [8]: > 80% | inhibition [9]: > 80% | inhibition [10]: > 80% | inhibition [11]: > 80% | inhibition [12]: > 80% | inhibition [13]: > 80% | EC50 (NRK): 16.2 µM | inhibition [14]: > 80% | inhibition [15]: > 80% | selectivity ratio [16]: 3 to 4 | selectivity ratio [17]: 3 to 4 | selectivity ratio [18]: 3 to 4 | inhibition [19]: > 80% | inhibition [20]: > 80% | inhibition [21]: > 80% | EC50 (MV4-11): 5.4 µM
